B1: Osa-1-4 twister ribozyme (parent)
chain: CCGCCUAACACUGCCAAUGCCGGUCCCAAGCCCGGAUAAAAGUGGAGGGGGCGG

Variants of: B1
Assay: self-cleavage, relative activity (ratio to wild type); higher = more cleavage; co-transcriptional
Outline: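 A DNA template was synthesised for a 54-nucleotide twister ribozyme from Oryza sativa, with 97 % wild-type base and 1 % of each other base at each of the 48 positions downstream of the cleavage site. The ribozyme cleaved itself co-transcriptionally during 2 h of in vitro transcription at 37 °C. Reverse transcription with a template-switching oligonucleotide, PCR amplification and deep sequencing followed, and cleavage status came from reads with or without upstream sequence. Relative activity is the fraction cleaved normalised to wild type.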

Variant | self-cleavage
A10G U37A | 0.67
A10G U37C | 0.95
A10G U37G | 0.87
C11G G45A | 0.05
A10U U37A | 0.04
A10U U37G | 0.04
A10U U37C | 0.05
A10U C32A | 0.01
A10U C32U | 0.02
A10U C32G | 0.04
A10U C9U | 0.05
A10U C9A | 0.04
A10U C9G | 0.07
C11A G48U | 0.05
C11A G48A | 0.05
C11A G48C | 0.05
A10U C15U | 0.04
A10U C15G | 0.03
A10U C15A | 0.03
C11A C32A | 0.06
C11A C32U | 0.06
C11A C32G | 0.07
C11G G13C | 0.02
C11G G13A | 0.06

Variant | self-cleavage
C11G G13U | 0.03
A10U U12G | 0.02
A10U U12A | 0.05
A10U U12C | 0.02
A10U G53U | 0.03
A10U G53A | 0.04
A10U G53C | 0.02
A10U G51U | 0.03
A10U G51A | 0.04
A10U G51C | 0.02
A10U G34A | 0.05
A10U G34C | 0.03
A10U G34U | 0.03
A10G G53U | 0.22
A10G G53A | 0.41
A10G G53C | 0.07
C11A C20G | 0.06
C11A C20U | 0.66
C11A C20A | 0.62
C11A C27U | 0.08
C11A C27G | 0.04
C11A C27A | 0.12
C11G C20G | 0.04
C11G C20U | 0.5

Variant | self-cleavage
C11G C20A | 0.4
A10U G30U | 0.01
A10U G30A | 0.01
A10U G30C | 0.01
A10U G19U | 0.02
A10U G19A | 0.05
A10U G19C | 0.01
C11G G34A | 0.07
C11G G34C | 0.05
C11G G34U | 0.04
A10U G45A | 0.03
A10U G45C | 0.02
A10U G45U | 0.02
C11A C9A | 0.33
C11A C9U | 0.4
C11A C9G | 0.19
C11A G34C | 0.07
C11A G34A | 0.16
C11A G34U | 0.11
C11A G23C | 0.03
C11A G23A | 0.07
C11A G23U | 0.03
C11A G53C | 0.04
C11A G53U | 0.09

Variant | self-cleavage
C11A G53A | 0.49
A10U | 0.05
C11A U43G | 0.56
C11A U43C | 0.1
C11A U43A | 0.76
C11A C33G | 0.04
C11A C33A | 0.06
C11A C33U | 0.2
A10U G13C | 0.01
A10U G13U | 0
A10U G13A | 0.01
C11A G22C | 0.04
C11A G22U | 0.07
C11A G22A | 0.24
C11G G22U | 0.03
C11G G22A | 0.07
C11G G22C | 0.04
C11G G44C | 0.11
C11G G44U | 0.09
C11G G44A | 0.17
C11A C15G | 0.1
C11A C15A | 0.12
C11A C15U | 0.07
C11G C52U | 0.73

Variant | self-cleavage
C11G C52G | 0.22
C11G C52A | 0.24
C11G G23U | 0.04
C11G G23C | 0.02
C11G G23A | 0.05
A10U G35C | 0.03
A10U G35A | 0.06
A10U G35U | 0.04
A10U C52U | 0.05
A10U C52G | 0.07
A10U C52A | 0.04
A10U A41G | 0.04
A10U A41C | 0.04
A10U A41U | 0.07
A10U A39C | 0.04
A10U A39U | 0.12
A10U A39G | 0.08
C11A G13C | 0.03
C11A G13U | 0.04
C11A G13A | 0.03
C11A G47C | 0.05
C11A G47A | 0.07
C11A G47U | 0.06
C11A C14A | 0.07

Variant | self-cleavage
C11A C14U | 0.15
C11A C14G | 0.1
C11G G30C | 0.04
C11G G30U | 0.02
C11G G30A | 0.03
C11G C14G | 0.06
C11G C14U | 0.13
C11G C14A | 0.05
C11A G49A | 0.06
C11A G49U | 0.07
C11A G49C | 0.06
A10U A17C | 0.04
A10U A17G | 0.07
A10U A17U | 0.08
C11G C25G | 0.04
C11G C25A | 0.04
C11G C25U | 0.18
A10U C14A | 0.02
A10U C14U | 0.04
A10U C14G | 0.03
C11G C9U | 0.07
C11G C9A | 0.09
C11G C9G | 0.19
C11A G45A | 0.06

Variant | self-cleavage
C11A G45U | 0.06
C11A G45C | 0.04
A10G U18C | 0.68
A10G U18A | 0.85
A10G U18G | 0.66
C11A G44A | 0.19
C11A G44U | 0.08
C11A G44C | 0.45
C11G C32G | 0.06
C11G C32U | 0.04
C11G C32A | 0.04
C11A G19A | 0.11
C11A G19U | 0.06
C11A G19C | 0.04
C11A G50C | 0.57
C11A G50U | 0.77
C11A G50A | 0.3
A10U C27A | 0.02
A10U C27G | 0.04
A10U C27U | 0.05
C11A G35C | 0.09
C11A G35A | 0.4
C11A G35U | 0.37
A10U G22U | 0.03

Variant | self-cleavage
A10U G22A | 0.05
A10U G22C | 0.02
A10U A36G | 0.05
A10U A36C | 0.03
A10U A36U | 0.04
C11G C21A | 0.06
C11G C21G | 0.04
C11G C21U | 0.39
A10U A40C | 0.01
A10U A40G | 0.05
A10U A40U | 0.05
C11A G51U | 0.06
C11A G51A | 0.17
C11A G51C | 0.04
C11A C52U | 0.9
C11A C52A | 0.63
C11A C52G | 0.74
C11A G42C | 0.83
C11A G42U | 0.73
C11A G42A | 0.76
C11G C27U | 0.06
C11G C27G | 0.03
C11G C27A | 0.07
A10G G54C | 0.85

Variant | self-cleavage
A10G G54U | 0.89
A10G G54A | 0.9
C11G G19A | 0.08
C11G G19U | 0.05
C11G G19C | 0.03
A10U C20A | 0.05
A10U C20U | 0.05
A10U C20G | 0.03
A10U A29C | 0.01
A10U A29G | 0.03
A10U A29U | 0.03
C11A G30U | 0.03
C11A G30C | 0.03
C11A G30A | 0.03
C11A U24C | 0.06
C11A U24A | 0.05
C11A U24G | 0.07
A10U C11A | 0.04
A10U C11G | 0.03
A10U C11U | 0.05
C11A C31A | 0.05
C11A C31U | 0.09
C11A C31G | 0.06
C11G G42C | 0.76

Variant | self-cleavage
C11G G42A | 0.75
C11G G42U | 0.61
A10U G49U | 0.02
A10U G49C | 0.01
A10U G49A | 0.04
A10U U43G | 0.59
A10U U43C | 0.03
A10U U43A | 0.79
A10U C25G | 0.02
A10U C25U | 0.05
A10U C25A | 0.03
A10G G51C | 0.08
A10G G51A | 0.28
A10G G51U | 0.18
A10U G54A | 0.06
A10U G54C | 0.04
A10U G54U | 0.21
C11G C33A | 0.04
C11G C33G | 0.07
C11G C33U | 0.06
A10U U18A | 0.03
A10U U18G | 0.07
A10U U18C | 0.05
A10U G42A | 0.04

Variant | self-cleavage
A10U G42C | 0.04
A10U G42U | 0.02
C11A U37G | 0.81
C11A U37A | 0.48
C11A U37C | 0.88
C11G C26U | 0.19
C11G C26G | 0.1
C11G C26A | 0.03
A10U A28C | 0.03
A10U A28G | 0.04
A10U A28U | 0.05
A10U A7C | 0.02
A10U A7U | 0.03
A10U A7G | 0.08
A10U C26U | 0.04
A10U C26A | 0.01
A10U C26G | 0.05
A10U A8G | 0.05
A10U A8C | 0.03
A10U A8U | 0.04
A10U C33A | 0.02
A10U C33G | 0.01
A10U C33U | 0.04
A10U C31U | 0.05

Variant | self-cleavage
A10U C31A | 0
A10U C31G | 0.03
C11G C15U | 0.08
C11G C15A | 0.09
C11G C15G | 0.1
A10U G50C | 0.03
A10U G50A | 0.05
A10U G50U | 0.04
A10U A38U | 0.05
A10U A38G | 0.07
A10U A38C | 0.06
C11G C31G | 0.04
C11G C31U | 0.08
C11G C31A | 0.03
A10G U12A | 0.21
A10G U12G | 0.2
A10G U12C | 0.12
A10U G23C | 0.02
A10U G23A | 0.03
A10U G23U | 0.01
C11A U12C | 0.14
C11A U12A | 0.09
C11A U12G | 0.09
C11A C21G | 0.07

Variant | self-cleavage
C11A C21U | 0.71
C11A C21A | 0.14
C11A C25G | 0.05
C11A C25U | 0.18
C11A C25A | 0.11
A10U G47A | 0.02
A10U G47U | 0.02
A10U G47C | 0.02
A10U G44A | 0.03
A10U G44U | 0.08
A10U G44C | 0.09
C11A U18G | 0.64
C11A U18C | 0.43
C11A U18A | 0.67
C11A C26A | 0.06
C11A C26G | 0.06
C11A C26U | 0.21
C11G | 0.7
C11A | 0.84
A10U C21A | 0.03
A10U C21U | 0.07
A10U C21G | 0.02
C11G G35A | 0.08
C11G G35C | 0.05

Variant | self-cleavage
C11G G35U | 0.06
A10G U43A | 0.79
A10G U43C | 0.96
A10G U43G | 0.3
A10U A46U | 0.03
A10U A46C | 0.02
A10U A46G | 0
A10G U24A | 0.09
A10G U24C | 0.1
A10G U24G | 0.04
A10U U24A | 0.03
A10U U24C | 0.02
A10U U24G | 0.01
A10U G48C | 0.01
A10U G48U | 0.01
A10U G48A | 0.02
A10U A16C | 0.03
A10U A16G | 0.06
A10U A16U | 0.06
C11A G54C | 0.66
C11A G54A | 0.62
C11A G54U | 0.71

Reference: the RNAGym collection of RNA variant scans (doi:10.1002/anie.201605470)
